Laboratory results as given in ChEMBL document CHEMBL1121394, “Oxytocin and lysine-vasopressin with N5,N5-dialkylglutamine in the 4 position: effect of introducing sterically hindered groups into the hydrophilic cluster of neurohypophyseal hormones” (1980).

Legend:
Gallus gallus = species: Gallus gallus; test: Compound was tested in vitro for avain vasopressor activity; assay type: functional; settings: in the assay text read “vasodepressor” for “vasopressor”
Outline: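 Vasodepressor assay in conscious White Leghorn roosters (Coon method, modified). Where activity was measurable, Schild four-point design with at least ten determinations on three animals.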

Rattus norvegicus [1] = species: Rattus norvegicus; test: Compound was tested in vitro for antidiuretic activity in rat; assay type: functional, Urine; settings: in the assay text read “in vivo” for “in vitro”
Outline: (§1)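 Anesthetized male Sprague-Dawley rats. Where activity was measurable, Schild four-point design with at least ten determinations on three animals.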

Rattus norvegicus [2] = species: Rattus norvegicus; test: Compound was tested in vitro for pressor activity on rat; assay type: functional; settings: in the assay text read “in vivo” for “in vitro”; outline: as §1
Rattus norvegicus [3] = species: Rattus norvegicus; test: Compound was tested in vitro for uterotonic activity in rat; assay type: functional
Outline: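 Isolated uterine horns from virgin rats in natural estrus (Holton method as modified by Munsick), Mg2+-free van Dyke-Hastings solution as bath. Where activity was measurable, Schild four-point design with at least ten determinations on three animals.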

Rattus norvegicus [4] = species: Rattus norvegicus; test: Compound was tested for percent maximum uterotonic response; assay type: functional
Outline: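 Isolated uterine horns from virgin rats in natural estrus, bathed in Mg2+-free van Dyke-Hastings solution. Dose-response by individual injection, doses raised geometrically in 0.5 log10 steps until a maximal response was reached.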

CC[C@H](C)[C@@H]1NC(=O)[C@H](Cc2ccc(O)cc2)NC(=O)[C@@H](N)CSSC[C@@H](C(=O)N2CCC[C@H]2C(=O)N[C@@H](CC(C)C)C(=O)NCC(N)=O)NC(=O)[C@H](CC(N)=O)NC(=O)[C@H](CCC(N)=O)NC1=O [OXYTOCIN]
Activity (Gallus gallus): 507 mg
Activity (Rattus norvegicus [1]): 3.1 mg
Activity (Rattus norvegicus [2]): 2.7 mg
Activity (Rattus norvegicus [3]): 546 mg
Max uterotonic response (Rattus norvegicus [4]): 100%
